We go through 1 molecule from ChEMBL document CHEMBL2331253, “Atropisomeric dihydroanthracenones as inhibitors of multiresistant Staphylococcus aureus” (J Med Chem, 2013).

The subject of series [1] is Bacillus subtilis. Put plainly: Induction of yorB promoter in Bacillus subtilis IS34 after 3 hrs at 0.01 to 100 ug/ml by luciferase reporter gene assay. Format: functional. An outline of the steps: (§1)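 Promoter–firefly luciferase fusions were built in B. subtilis IS34. Luminescence was read in a plate reader and expressed as percent of the untreated control. One representative experiment.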

Series [2] concerns Bacillus subtilis. The series can be described thus: Induction of recA promoter in Bacillus subtilis YB3001 using 4-methylumbelliferyl beta D-galactopyranoside as substrate incubated for 3 hrs prior to substrate addition measured after 1 hr by beta galactosidase reporter gene assay relative to control. The format is functional. An outline of the steps: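 recA–β-galactosidase reporter in B. subtilis YB3001. Twofold compound dilutions in lysogeny broth were inoculated with mid-exponential cells and incubated 3 h at 37 °C, then frozen at −20 °C overnight. Cells were lysed with lysozyme (30 min, 37 °C) and Triton X-100. MUG was added and incubated 1 h at 25 °C. Fluorescence read at ex 360/em 450 nm.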

Series [3] has as its system Bacillus subtilis. Put plainly: Induction of bmrC promoter in Bacillus subtilis IS34 promoter at 64 ug/mL after 3 hrs by luciferase reporter gene assay. Format: functional, organism-based. The procedure, abridged: as §1
The test system of series [4] is Bacillus subtilis. The series can be described thus: Induction of helD promoter in Bacillus subtilis IS34 at 64 ug/mL after 3 hrs by luciferase reporter gene assay. The format is functional, organism-based. An outline of the steps: as §1
(In general: A reporter such as luciferase makes a cellular process visible.)

Series [5] deals with Bacillus subtilis. Put plainly: Induction of liaI promoter in Bacillus subtilis IS34 promoter at 64 ug/mL after 3 hrs by luciferase reporter gene assay. Format: functional, organism-based. An outline of the steps: as §1
The test system of series [6] is Klebsiella pneumoniae. Put plainly: Antibacterial activity against doxycycline, kanamycin-resistant Klebsiella pneumoniae ATCC 27799 assessed as growth inhibition by CLSI broth microdilution method. The format is functional. An outline of the steps: (§2)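 MICs determined by CLSI broth microdilution in Mueller–Hinton broth. Inoculum was prepared by direct colony suspension, at 5 × 10^5 CFU/mL.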
(In broth dilution the organism is exposed to a series of concentrations in liquid medium.)

Series [7] relates to Escherichia coli. Put plainly: Antibacterial activity against ciprofloxacin-resistant Escherichia coli WT-3-1 MB2 assessed as growth inhibition by CLSI broth microdilution method. Format: functional. The procedure, abridged:
as §2

The subject of series [8] is Escherichia coli. The series can be described thus: Antibacterial activity against Escherichia coli ATCC 25922 assessed as growth inhibition by CLSI broth microdilution method. The format is functional.
The test system of series [9] is Bacillus subtilis. The series can be described thus: Antibacterial activity against Bacillus subtilis subsp. subtilis str. 168 trpC2 assessed as growth inhibition by CLSI broth microdilution method. The format is functional.
Series [10] deals with Enterococcus faecium. The series can be described thus: Antibacterial activity against clarithromycin, erythromycin, telithromycin, vancomycin-resistant Enterococcus faecium 6011 assessed as growth inhibition by CLSI broth microdilution method. Format: functional. An outline of the steps: as §2
The test system of series [11] is Enterococcus faecalis. Put plainly: Antibacterial activity against clarithromycin, erythromycin, moxifloxacin, telithromycin, vancomycin-resistant Enterococcus faecalis UW 2689 assessed as growth inhibition by CLSI broth microdilution method. The format is functional. An outline of the steps: as §2
The subject of series [12] is Streptococcus agalactiae. Put plainly: Antibacterial activity against doxycycline-intermediate Streptococcus agalactiae 013761 assessed as growth inhibition by CLSI broth microdilution method. The format is functional.
The test system of series [13] is Streptococcus pneumoniae. The series can be described thus: Antibacterial activity against Streptococcus pneumoniae ATCC 49619 assessed as growth inhibition by CLSI broth microdilution method. Format: functional.
Series [14] relates to Staphylococcus aureus. The series can be described thus: Antibacterial activity against amoxicillin, chloramphenicol, ciprofloxacin, clindamycin, erythromycin, fosmidomycin, gentamycin, kanamycin, nitrofurantoin, telithromycin, methicillin-resistant Staphylococcus aureus 25697 assessed as growth inhibition by CLSI broth microdilution method. The format is functional. The procedure, abridged:
as §2

Series [15] deals with Staphylococcus aureus. The series can be described thus: Antibacterial activity against Staphylococcus aureus ATCC 29213 assessed as concentration required for partial growth inhibition by CLSI broth microdilution method. Format: functional.
The subject of series [16] is Staphylococcus aureus. Put plainly: Antibacterial activity against Staphylococcus aureus ATCC 29213 assessed as growth inhibition by CLSI broth microdilution method. Format: functional. The procedure, abridged:
as §2

Series [17] concerns THP-1. The series can be described thus: Cytotoxicity against human THP1 cells assessed as growth inhibition up to 32 ug/mL after 48 hrs by Alamar blue assay. Format: cell-based. To be noted: thp-1, 48 h. An outline of the steps: (§3)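 THP-1 cells were kept in RPMI-1640 with 10% FCS. BALB/3T3 cells were kept in DMEM with 10% FCS. Cells were plated at 10^4 per well without antibiotics and exposed to 0.016−32 μg/mL (final, 0.32% DMSO) for 48 h at 37 °C, 5% CO2. AlamarBlue was added for 24 h more. Fluorescence (ex 560/em 600 nm) was expressed relative to untreated cells.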

Series [18] relates to BALB/3T3. The series can be described thus: Cytotoxicity against mouse BALB/3T3 cells assessed as growth inhibition up to 32 ug/mL after 48 hrs by Alamar blue assay. To be noted: balb/3t3, 48 h. Format: cell-based. The procedure, abridged: as §3
(In general: Alamar Blue is a resazurin reagent that responds to reducing activity.)

In series [19] the test system is Pseudomonas aeruginosa. Put plainly: Antibacterial activity against ceftazidime, ciprofloxacin, cefepime, gentamycin, imipenem, meropenem, piperacillin/tazobactam-resistant Pseudomonas aeruginosa 63230 assessed as growth inhibition by CLSI broth microdilution method. Format: functional. The procedure, abridged: as §2
In series [20] the test system is Streptococcus pyogenes. Put plainly: Antibacterial activity against doxycycline-intermediate Streptococcus pyogenes 014327 assessed as growth inhibition by CLSI broth microdilution method. The format is functional.
In series [21] the test system is Staphylococcus aureus. The series can be described thus: Antibacterial activity against ceftazidime, clarithromycin, ciprofloxacin, clindamycin, doxycycline, erythromycin, methicillin, moxifloxacin, kanamycin, telithromycin, rifampicin, methicillin-resistant, vancomycin-intermediate Staphylococcus aureus subsp. aureus Mu50 assessed as growth inhibition by CLSI broth microdilution method. The format is functional. An outline of the steps:
as §2

Each structure is given as a SMILES string. Values after ≈ are worked out from the molar mass of the structure shown. Active and inactive are the calls of the source. The rule behind the calls is not given here.

`Cc1cc(O)c2c(c1)C(=O)c1c(c(O)cc(O)c1-c1c(O)cc(O)c3c1C(=O)c1cc(C)cc(O)c1C3=O)C2=O` [SKYRIN]: the result in series [1], in series [2], in series [3], in [4] and in series [5] was inactive. The MIC was greater than 64 µg/mL in [6]; greater than 64 µg/mL in [7]; greater than 64 µg/mL in [8]; 4 µg/mL (≈ 7.43 µM) in series [9]; 32 µg/mL (≈ 59.4 µM) in series [10]; 16 µg/mL (≈ 29.7 µM) in [11]. Besides, the MIC in [12] was greater than 64 µg/mL; in series [13] it was 4 µg/mL (≈ 7.43 µM); in series [14], 4 µg/mL (≈ 7.43 µM); in [15] it was 2 µg/mL (≈ 3.71 µM); in series [16] it was 4 µg/mL (≈ 7.43 µM); in series [19], greater than 64 µg/mL. The MIC in series [20] was greater than 64 µg/mL; in [21], 2 µg/mL (≈ 3.71 µM). Moreover, the “growth inhibition (GI)” value in [17] and in series [18] was “Non-toxic” throughout.

For orientation: MIC means the lowest concentration that inhibits growth of the organism.
